According to ChEMBL document CHEMBL1128735, “CCK-A receptor selective antagonists derived from the CCK-A receptor selective tetrapeptide agonist Boc-Trp-Lys(Tac)-Asp-MePhe-NH2 (A-71623)” (J Med Chem, 1995):
Blank lines part the entries; values can stand above or below the compound they belong to. The source made the active and inactive calls. The calls are words filed in the database; no cut-off is given here.

Key:
Cavia porcellus [1] = organism: Cavia porcellus; test: Percent contraction induced by compound at […] in guinea pig gall bladder was determined; Inactive; format: functional
Cavia porcellus [2] = organism: Cavia porcellus; test: Percent contraction induced by compound at […] in guinea pig gall bladder was determined; format: functional
[3] = target: T1, Gastrin/cholecystokinin type B receptor (Homo sapiens, UniProt P32239); test: Displacement of CCK-8 from human Cholecystokinin type B receptor expressing CHO cell membranes; conditions: for Log IC50: cho
T1 sequence (P32239 whole entry): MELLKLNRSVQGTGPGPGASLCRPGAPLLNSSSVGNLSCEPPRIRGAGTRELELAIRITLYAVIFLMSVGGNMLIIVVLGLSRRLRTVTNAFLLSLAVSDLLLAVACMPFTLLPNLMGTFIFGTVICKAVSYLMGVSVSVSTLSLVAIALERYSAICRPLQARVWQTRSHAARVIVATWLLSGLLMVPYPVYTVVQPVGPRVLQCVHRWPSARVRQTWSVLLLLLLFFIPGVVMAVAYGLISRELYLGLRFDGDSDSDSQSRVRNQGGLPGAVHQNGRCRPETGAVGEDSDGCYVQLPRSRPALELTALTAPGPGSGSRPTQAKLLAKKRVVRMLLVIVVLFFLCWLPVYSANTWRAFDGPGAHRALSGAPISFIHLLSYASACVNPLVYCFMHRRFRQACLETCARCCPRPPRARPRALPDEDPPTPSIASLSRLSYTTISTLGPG

[4] = target: T2, Cholecystokinin receptor type A (Homo sapiens, UniProt P32238); test: Displacement of CCK-8 from CHO cell membranes expressing human Cholecystokinin type A receptor; conditions: for Log IC50: cho
T2 sequence (P32238 whole entry): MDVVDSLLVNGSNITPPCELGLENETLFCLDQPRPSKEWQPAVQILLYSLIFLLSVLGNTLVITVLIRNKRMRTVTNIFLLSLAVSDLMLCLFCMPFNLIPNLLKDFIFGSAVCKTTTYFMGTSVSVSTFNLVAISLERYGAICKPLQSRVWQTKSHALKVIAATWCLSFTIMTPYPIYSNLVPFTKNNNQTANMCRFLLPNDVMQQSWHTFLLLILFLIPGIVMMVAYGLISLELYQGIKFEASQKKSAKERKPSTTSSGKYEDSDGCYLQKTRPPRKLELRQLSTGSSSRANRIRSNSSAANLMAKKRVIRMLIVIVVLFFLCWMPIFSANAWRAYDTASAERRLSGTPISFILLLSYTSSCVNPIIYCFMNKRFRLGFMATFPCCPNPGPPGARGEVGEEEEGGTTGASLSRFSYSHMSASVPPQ

[5] = target: T3, Cholecystokinin receptor type A (Cavia porcellus, UniProt Q63931); test: Antagonist activity against CCK-8 induced responses in guinea pig gall bladder was determined; format: functional, tissue-based; conditions: for Kb: read-out: pA2 (converted)
T3 sequence (Q63931 whole entry): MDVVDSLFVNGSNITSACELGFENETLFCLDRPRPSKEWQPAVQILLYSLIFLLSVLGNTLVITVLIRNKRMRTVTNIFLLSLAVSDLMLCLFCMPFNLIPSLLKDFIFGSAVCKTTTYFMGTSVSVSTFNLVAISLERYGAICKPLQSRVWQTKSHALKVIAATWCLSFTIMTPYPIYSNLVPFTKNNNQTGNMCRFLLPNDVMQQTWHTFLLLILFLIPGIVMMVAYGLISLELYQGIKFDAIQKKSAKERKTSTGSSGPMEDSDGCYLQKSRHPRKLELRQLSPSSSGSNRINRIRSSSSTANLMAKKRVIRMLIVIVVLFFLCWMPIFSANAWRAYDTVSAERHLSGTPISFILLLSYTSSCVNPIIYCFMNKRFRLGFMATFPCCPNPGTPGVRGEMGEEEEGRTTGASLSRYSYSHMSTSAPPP
Method in brief: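 Isolated guinea pig gallbladder rings in physiological salt solution at 37 °C, 95% O2/5% CO2, pH 7.4, under 1 g resting tension, with isometric force recording. Tissues from at least three animals were incubated 60 min with antagonist (three to five concentrations), then given a cumulative sulfated CCK-8 curve. Paired untreated tissue served as time/solvent control for the concentration ratio. pA2 was derived by Schild analysis.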

Cavia porcellus [6] = organism: Cavia porcellus; test: Effective concentration required to induce contraction of guinea pig gall bladder

SMILES: CC(=O)N[C@@H](Cc1c[nH]c2ccccc12)C(=O)NC(Cc1ccc(NC(=O)Nc2ccccc2Cl)cc1)C(=O)N[C@@H](CC(=O)O)C(=O)N[C@H](Cc1ccc(C)cc1)C(N)=O (stereo not given in full)
Activity (Cavia porcellus [1]): inactive

SMILES: CC(=O)N[C@@H](Cc1c[nH]c2ccccc12)C(=O)N[C@@H](CCCCNC(=O)Nc1ccccc1C)C(=O)N[C@@H](CC(=O)O)C(=O)N[C@@H](Cc1ccc(C)cc1)C(N)=O [listing 1 of 2 here]
Activity (Cavia porcellus [2]): 105%

SMILES: CC(=O)N[C@@H](Cc1c[nH]c2ccccc12)C(=O)NC(Cc1ccc(NC(=O)Nc2ccccc2C)cc1)C(=O)N[C@@H](CC(=O)O)C(=O)N[C@H](Cc1ccc(C)cc1)C(N)=O (stereo not given in full)
Activity (Cavia porcellus [1]): inactive

SMILES: CC(=O)N[C@@H](Cc1c[nH]c2ccccc12)C(=O)N[C@@H](CCCCNC(=O)Nc1ccccc1Cl)C(=O)N[C@@H](CC(=O)O)C(=O)N[C@@H](Cc1ccc(C)cc1)C(N)=O [listing 1 of 2 here]
Log IC50 [3]: -6
Log IC50 [4]: -8.3
EC50 (Cavia porcellus [6]): 0.501 nM

SMILES: CC(=O)N[C@@H](Cc1c[nH]c2ccccc12)C(=O)N[C@@H](CCCCNC(=O)Nc1ccccc1Cl)C(=O)N[C@@H](CC(=O)O)C(=O)N[C@@H](Cc1ccc(C)cc1)C(N)=O [listing 2 of 2 here]
Activity (Cavia porcellus [2]): 117%

SMILES: Cc1cccc(NC(=O)N[C@@H]2N=C(c3ccccc3)c3ccccc3N(C)C2=O)c1 [L-365260]
IC50 [4]: 158 nM

SMILES: CC(=O)N[C@@H](Cc1c[nH]c2ccccc12)C(=O)N[C@@H](CCCCNC(=O)Nc1ccccc1C)C(=O)N[C@@H](CC(=O)O)C(=O)N[C@@H](Cc1ccc(C)cc1)C(N)=O [listing 2 of 2 here]
IC50 [3]: 5010 nM
IC50 [4]: 20 nM
EC50 (Cavia porcellus [6]): 1.58 nM

Continued, in another order:

Log IC50 [3]: -4.3
Log IC50 [4]: -7.2
pA2 [5]: 7.4
SMILES: CC(=O)N[C@H](Cc1c[nH]c2ccccc12)C(=O)NC(Cc1cccc(NC(=O)Nc2ccccc2C)c1)C(=O)N[C@H](CC(=O)O)C(=O)N[C@@H](Cc1ccc(C)cc1)C(N)=O (stereo not given in full)
Activity (Cavia porcellus [1]): inactive

IC50 [3]: 63100 nM
IC50 [4]: 100 nM
Kb [5]: 79.4 nM
SMILES: CC(=O)N[C@@H](Cc1c[nH]c2ccccc12)C(=O)N[C@@H](Cc1ccc(NC(=O)Nc2ccccc2Cl)cc1)C(=O)N[C@@H](CC(=O)O)C(=O)N[C@@H](Cc1ccc(C)cc1)C(N)=O

IC50 [3]: 100000 nM
IC50 [4]: 31.6 nM
Kb [5]: 39.8 nM
SMILES: CC(=O)N[C@@H](Cc1c[nH]c2ccccc12)C(=O)N[C@@H](Cc1ccc(NC(=O)Nc2ccccc2C)cc1)C(=O)N[C@@H](CC(=O)O)C(=O)N[C@@H](Cc1ccc(C)cc1)C(N)=O

Log IC50 [3]: -5
Log IC50 [4]: -7
pA2 [5]: 7.2
SMILES: CC(=O)N[C@@H](Cc1c[nH]c2ccccc12)C(=O)NC(Cc1cccc(NC(=O)Nc2ccccc2C)c1)C(=O)N[C@@H](CC(=O)O)C(=O)N[C@H](Cc1ccc(C)cc1)C(N)=O (stereo not given in full)
Activity (Cavia porcellus [1]): inactive
